Test results taken from ChEMBL document CHEMBL1155808, “Antitumor activity of bis-indole derivatives” (J Med Chem, 2008).
Structures can show the parent of a compound that is named as a salt. The source made the active and inactive calls. No cut-off for these calls is given here.

How the values were obtained:
[1] = Cytotoxicity against human renal cancer cells; type: functional; conditions: Cancer cell lines; for CC50: read-out: pLC50 (the source's name) (converted); for TGI: read-out: pTGI (converted)
Method in brief: (§1)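 NCI 60-cell-line human tumour screen, with subpanels for leukemia, melanoma, lung, colon, kidney, ovary, breast, prostate and CNS. Compounds were dissolved in DMSO and tested at five ten-fold dilutions, highest 10^-4 M (10^-3 M for some). Endpoints were GI50, TGI and LC50, reported as negative log molar. Some compounds were assayed once, others two or three times.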

[2] = Cytotoxicity against human melanoma cells; type: functional; conditions: Melanoma cell; for CC50: read-out: pLC50 (the source's name) (converted); for TGI: read-out: pTGI (converted)
[3] = Cytotoxicity against human prostate cancer cells; type: functional; conditions: Cancer cell lines; for CC50: read-out: pLC50 (the source's name) (converted); for TGI: read-out: pTGI (converted); method in brief: as §1
[4] = Cytotoxicity against human Non-small cell lung carcinoma cells; type: functional; conditions: for CC50: read-out: pLC50 (the source's name) (converted); for TGI: read-out: pTGI (converted); method in brief: as §1
[5] = Inhibition of plasma membrane electron transport pathway in mitochondrial gene-knockout human HL60p'0 cells by WST1 reduction assay
Method in brief: (§2)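 Cells at 10^5 per well in 0.1 ml pretreated 30 min with compound in DMSO (<0.1% final), then WST-1/mPMS added (final 500 µM and 20 µM); WST-1 reduction followed in real time at 450 nm; averages ± S.E.M. of four independent experiments.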

[6] = Cytotoxicity against human central nervous system cancer cells; type: functional; conditions: Cancer cell lines; for CC50: read-out: pLC50 (the source's name) (converted); for TGI: read-out: pTGI (converted); method in brief: as §1
HEL = assay: Antiproliferative activity against human HEL cells after 48 hrs by MTT assay; type: functional, cell-based
[7] = Cytotoxicity against human colon cancer cells; type: functional; conditions: Cancer cell lines; for CC50: read-out: pLC50 (the source's name) (converted); for TGI: read-out: pTGI (converted); method in brief: as §1
[8] = Inhibition of plasma membrane electron transport pathway in human HL60 cells by WST1 reduction assay; type: cell-based; conditions: HL-60; method in brief: as §2
[9] = Cytotoxicity against human leukemia cells; type: functional; conditions: Leukemia cell; for CC50: read-out: pLC50 (the source's name) (converted); for TGI: read-out: pTGI (converted); method in brief: as §1
Mo7e = assay: Antiproliferative activity against human Mo7e cells after 48 hrs by MTT assay; type: functional, cell-based
[10] = Cytotoxicity against human breast cancer cells; type: functional; conditions: Cancer cell lines; for CC50: read-out: pLC50 (the source's name) (converted); for TGI: read-out: pTGI (converted)
Method in brief: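 MTT cytotoxicity assay in breast cancer cell lines; proliferation expressed as percent growth inhibition relative to vehicle-treated control cells; IC50 reported.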

[11] = Cytotoxicity against human ovarian cancer cells; type: functional; conditions: Cancer cell lines; for CC50: read-out: pLC50 (the source's name) (converted); for TGI: read-out: pTGI (converted)
B1647 = assay: Antiproliferative activity against human B1647 cells after 48 hrs by MTT assay; type: functional, cell-based
[12] = Inhibition of plasma membrane electron transport pathway in human HL60 cells at 200 uM by WST1 reduction assay; type: cell-based; conditions: HL-60

SMILES	GI50 [1]	CC50 [1]	GI50 [2]	GI50 [3]	CC50 [3]	GI50 [4]	IC50 [5]	GI50 [6]	CC50 [6]	TGI [6]	Activity (HEL)	GI50 [7]	CC50 [7]	IC50 [8]	GI50 [9]	Activity (Mo7e)	GI50 [10]	CC50 [10]	GI50 [11]	Activity (B1647)	other results
O=C1Nc2cc(Cl)ccc2/C1=C\c1cccc(/C=C2/C(=O)Nc3cc(Cl)ccc32)n1	1.07 µM	20 µM	1780 nM	3.39 µM	70.8 µM	3.72 µM	> 117 µM	2.24 µM	36.3 µM	7.76 µM	Active	1740 nM	25.1 µM	> 117 µM	1450 nM	Active	2290 nM	52.5 µM	3.02 µM	Active	TGI [1]: 3.31 µM; CC50 [2]: 21.4 µM; TGI [2]: 6.17 µM; TGI [3]: 40.7 µM; CC50 [4]: 57.5 µM; TGI [4]: 14.8 µM; TGI [7]: 4.9 µM; CC50 [9]: 95.5 µM; TGI [9]: 8.13 µM; TGI [10]: 13.5 µM; CC50 [11]: 63.1 µM; TGI [11]: 19.5 µM
O=C(O)CCC(=O)c1ccc2c(c1)/C(=C\c1cccc(/C=C3/C(=O)Nc4ccc(C(=O)CCC(=O)O)cc43)n1)C(=O)N2	–	–	–	–	–	–	–	30.2 µM	–	61.7 µM	–	–	–	–	15500 nM	–	–	–	–	–	–
O=c1[nH]/c(=C\c2c[nH]c3ccccc23)c(=O)[nH]/c1=C\c1c[nH]c2ccccc12	70.8 µM	–	55000 nM	–	–	97.7 µM	> 117 µM	64.6 µM	–	–	Active	–	–	> 117 µM	–	Active	64600 nM	–	–	Active	Activity [12]: inactive
O=C1Nc2ccc(F)cc2/C1=C\c1cccc(/C=C2/C(=O)Nc3ccc(F)cc32)n1	4.17 µM	51.3 µM	2040 nM	3.47 µM	74.1 µM	7.24 µM	> 117 µM	3.8 µM	53.7 µM	11.5 µM	Active	2140 nM	39.8 µM	> 117 µM	1170 nM	Active	2950 nM	50.1 µM	4.17 µM	Active	TGI [1]: 12.9 µM; CC50 [2]: 36.3 µM; TGI [2]: 4.9 µM; TGI [3]: 12.3 µM; CC50 [4]: 79.4 µM; TGI [4]: 26.3 µM; TGI [7]: 5.37 µM; TGI [9]: 7.76 µM; TGI [10]: 14.5 µM; CC50 [11]: 81.3 µM
CC(=O)n1c(=O)/c(=C/c2c[nH]c3ccccc23)n(C(C)=O)c(=O)/c1=C/c1c[nH]c2ccccc12	29.5 µM	–	87100 nM	–	–	85.1 µM	> 117 µM	75.9 µM	–	–	Active	–	–	> 117 µM	93300 nM	Active	66100 nM	–	79.4 µM	Active	Activity [12]: inactive
O=C1Nc2ccccc2/C1=C\c1cccc(/C=C2/C(=O)Nc3ccccc32)n1	–	5.37 µM	302 nM	0.631 µM	24.5 µM	0.813 µM	–	0.575 µM	7.08 µM	1.82 µM	–	282 nM	6.46 µM	–	234 nM	–	490 nM	57.5 µM	0.589 µM	–	TGI [1]: 1.62 µM; CC50 [2]: 4.68 µM; TGI [2]: 0.933 µM; TGI [3]: 2.69 µM; CC50 [4]: 22.4 µM; TGI [4]: 3.16 µM; TGI [7]: 0.776 µM; TGI [9]: 1.95 µM; CC50 [11]: 6.61 µM; TGI [11]: 1.78 µM
Cc1cc2c(cc1O)/C(=C\c1cccc(/C=C3/C(=O)Nc4cc(C)c(O)cc43)n1)C(=O)N2	67.6 µM	–	87100 nM	66.1 µM	–	85.1 µM	> 117 µM	–	–	–	Active	72400 nM	–	> 117 µM	27500 nM	Active	70800 nM	–	75.9 µM	Active	TGI [10]: 87.1 µM
CC[C@]1(O)C[C@H]2CN(CCc3c([nH]c4ccccc34)[C@@](C(=O)OC)(c3cc4c(cc3OC)N(C=O)[C@H]3[C@@](O)(C(=O)OC)[C@H](OC(C)=O)[C@]5(CC)C=CCN6CC[C@]43[C@@H]65)C2)C1 [VINCRISTINE SULFATE]	0.316 µM	251 µM	158 nM	0.126 µM	316 µM	0.251 µM	–	0.126 µM	200 µM	–	–	100 nM	79.4 µM	–	100 nM	–	316 nM	316 µM	0.316 µM	–	CC50 [9]: 631 µM; CC50 [11]: 316 µM
